Measurements from ChEMBL document CHEMBL4229360, “Antimalarial agents against both sexual and asexual parasites stages: structure-activity relationships and biological studies of the Malaria Box compound 1-[5-(4-bromo-2-chlorophenyl)furan-2-yl]-N-[(piperidin-4-yl)methyl]methanamine (MMV019918) and analogues” (Eur J Med Chem, 2018).
pIC50: −log10 of the molar value.

How the values were obtained:
Plasmodium falciparum [1] = test: Gametocytocidal activity against Plasmodium falciparum 3D7 elo1-pfs16-CBG99 late-stage (4 to 5) gametocytes assessed as inhibition of parasite viability after 72 hrs by luciferase reporter assay; type: functional, organism-based; settings: 3D7 elo1-pfs16-CBG99, 72 h
Summary of the method: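 Transgenic 3D7elo1-pfs16-CBG99 gametocytes express CBG99 luciferase from the pfs16 promoter. Stage IV–V gametocytes (Giemsa-checked) were exposed at day 8–10 after NAG addition to serial dilutions in complete medium for 72 h. Samples at 2% haematocrit were then mixed 1:1 with D-luciferin (1 mM, pH 5.5 citrate) for 10 min and luminescence was read. IC50 came from non-linear regression, mean of ≥3 experiments in duplicate.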

Plasmodium falciparum [2] = test: Antiplasmodial activity against chloroquine-resistant Plasmodium falciparum W2 after 72 hrs by lactate dehydrogenase assay; type: functional, organism-based; settings: W2, 72 h
Summary of the method: (§1)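 Asynchronous blood-stage cultures at 1–1.5% parasitemia and 1% final hematocrit in human A+ RBCs, RPMI 1640 with 1% AlbuMax, hypoxanthine, HEPES and glutamine. Serial dilutions from DMSO stocks, final DMSO <1%. Incubated 72 h at 37 °C under 1% O₂/5% CO₂. IC50 is the mean of ≥3 experiments in duplicate.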

Plasmodium falciparum [3] = test: Antiplasmodial activity against chloroquine-sensitive Plasmodium falciparum D10 after 72 hrs by lactate dehydrogenase assay; type: functional, organism-based; settings: D10, 72 h; summary of the method: as §1
[4] = Cytotoxicity against mouse NIH/3T3 cells after 24 hrs by neutral red uptake assay; type: cell-based, NIH3T3; settings: read-out: TC50
Summary of the method: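 NIH3T3 cells exposed for 24 h; viability by neutral red uptake. Mean of three experiments, six replicates each.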

Plasmodium falciparum [5] = test: Gametocytocidal activity against Plasmodium falciparum NF54 HGL gametocytes assessed as inhibition of parasite viability after 72 hrs by ONE-Glo reagent based luminescence assay; type: functional, organism-based
Summary of the method: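 NF54 gametocytes raised in 5% haematocrit RPMI1640/10% human serum, with 50 mM NAG on days 4–9. Mainly stage IV gametocytes isolated on day 11 by Percoll gradient and seeded at 5000 cells/well, final DMSO 0.1%. Incubated 72 h at 37 °C, 3% O2, 4% CO2; viability by ONE-Glo luminescence.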

Plasmodium falciparum [6] = test: Antiplasmodial activity against asexual blood stage Plasmodium falciparum NF54 after 72 hrs by SYBR green-based fluorometric analysis; type: functional, organism-based; settings: NF54, 72 h
Summary of the method: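 Asexual NF54 seeded at 0.83% parasitaemia, 1.5% haematocrit, in RPMI1640 with 10% human serum. Serial dilutions, final DMSO 0.1%. Incubated 72 h at 37 °C under 3% O2, 4% CO2, then read by SYBR Green fluorescence.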

| SMILES | pIC50 (Plasmodium falciparum [1]) | pIC50 (Plasmodium falciparum [2]) | pIC50 (Plasmodium falciparum [3]) | CC50 at 24 h [4] | pIC50 (Plasmodium falciparum [5]) | pIC50 (Plasmodium falciparum [6]) |
| --- | --- | --- | --- | --- | --- | --- |
| C[N+](C)(C)CCCNCc1ccc(-c2ccc(Cl)cc2Br)o1 | < 4.62 | 5.26 | 5.60 | – | – | – |
| Clc1ccc(-c2ccc(CNCC3CCNCC3)o2)c(Br)c1 | 5.96 | 5.73 | 6.29 | < 5 µM | – | – |
| Fc1ccc(-c2ccc(CNCC3CCNCC3)o2)cc1 | 5.22 | 5.10 | 5.68 | – | – | – |
| CN(C)CCCNCc1ccc(-c2ccc(Br)cc2Cl)o1 | 5.96 | 5.85 | 5.92 | 5 µM | – | – |
| CN(C)c1ccc2nc3ccc(N(C)C)cc3[s+]c2c1 [METHYLENE BLUE ANHYDROUS] | 7.52 | – | – | – | – | – |
| Oc1ccccc1-c1ccc(CNCC2CCNCC2)o1 | 5.08 | 5.02 | 5.36 | 7 µM | 6.54 | 6.59 |
| Clc1ccc(-c2nnc(CNCC3CCNCC3)o2)c(Br)c1 | < 4.59 | 5.10 | < 4.89 | – | – | – |
| Brc1ccc(-c2ccc(CNCC3CCNCC3)o2)cc1 | 5.36 | 5.10 | 5.96 | – | – | – |
| Clc1ccc(-c2ccc(CNCC3CCNCC3)s2)c(Br)c1 | 6.08 | 5.85 | 6.28 | < 5 µM | 7.55 | 6.38 |
| COc1ccccc1-c1ccc(CNCC2CCNCC2)o1 | 4.93 | < 4.82 | 5.00 | 53 µM | – | – |
